# NTR1 ag = agonists of human NTR1, primary screen, imaging, U2OS cells, beta-arrestin-GFP, high content; NTR1-U2OS beta-arrestin-GFP spot imaging, agonist mode; activation, % at 20 µM; 0.17% of 330,000 active; Neurotensin receptor type 1 (Homo sapiens), P30989; AID 493036, 2011;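 active = activation at or above 40% of the spot to cytoplasm intensity ratio, with at least 20 cells analyzed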;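 also: 0% = DMSO without peptide and 100% = 100 nM NTR1 peptide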
# CAL PDZ FP-1 = CAL PDZ peptide-binding inhibitors, primary screen, biochemical, fluorescence polarization, Cer-tagged CAL PDZ, HTS; Golgi-associated PDZ and coiled-coil motif-containing protein (Homo sapiens), Q9HD26; purified CAL PDZ, TMR-peptide fluorescence polarization, 1 h; inhibition, % at 20 µM; 0.02% of 330,000 active;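 active = highest replicate inhibition of at least 40%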;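 also: plate controls were DMSO neutral control wells for no effect and unlabeled competitor peptide control wells for full effect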
#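 Control set: unlabelled peptide and DMSO controls / Material: purified CerCALP PDZ construct / Timing: 1 h incubation at room temperature before polarization reading / Doses: 20 µM, one dose / Detection: fluorescence polarization (mP)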
# dFosB activator = activators of delta FosB homodimer, primary screen, biochemical, fluorescence polarization, TAMRA-CDK5 oligo, single point; 0.99% of 340,000 active; activation, % at 25 µM; purified delta FosB; percent of positive-control signal above neutral wells;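 active = mean activation above about 17%, with every replicate also reaching it, limit read from the data, passing the limit was not always enough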
# Target sequence (P13346 whole entry, looked up): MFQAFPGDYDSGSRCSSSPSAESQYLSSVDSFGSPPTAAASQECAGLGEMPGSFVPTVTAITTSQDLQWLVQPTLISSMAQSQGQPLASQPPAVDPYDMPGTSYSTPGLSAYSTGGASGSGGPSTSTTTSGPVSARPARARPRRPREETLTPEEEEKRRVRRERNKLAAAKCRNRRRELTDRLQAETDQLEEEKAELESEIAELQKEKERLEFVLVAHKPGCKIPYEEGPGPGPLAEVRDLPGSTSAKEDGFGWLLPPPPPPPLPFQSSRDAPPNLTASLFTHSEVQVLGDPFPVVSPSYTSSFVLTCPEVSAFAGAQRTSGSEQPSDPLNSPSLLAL
# PKA-R2B activ = activators of PKA-R2B holoenzyme, primary screen, biochemical, fluorescence polarization, Cy5-IP20, human; AID 504700, 2011; activation, % at 11.4 µM; PKA-R2B holoenzyme dissociation; R2B truncated from residue 108, S112A mutant; 0% DMSO only, 100% 113 µM cGMP; cAMP-dependent protein kinase catalytic subunit beta (Homo sapiens) + cAMP-dependent …; 0.079% of 340,000 active;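 active = activation above a cutoff set at the mean over all compounds plus 3 SD, cut at about 18% in these data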;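 also: higher means more holoenzyme dissociation and a rise in polarization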
# CAL PDZ FP-2 = untagged CAL PDZ binding inhibitors, primary screen, biochemical, fluorescence polarization, HTS | Golgi-associated PDZ and coiled-coil motif-containing protein (Homo sapiens), Q9HD26 | purified CAL PDZ, TMR-peptide fluorescence polarization, 1 h | inhibition, % at 24.9 µM | 0.92% of 300,000 active | AID 602252, 2012;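 active = mean inhibition of at least 30% with at least half of replicates also reaching 30%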;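 also: 0% = DMSO neutral control and 100% = excess unlabeled competitor peptide PRC23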
# PKA-R1A act = activators of PKA-R1A holoenzyme, primary screen, biochemical, fluorescence polarization, Cy5-IP20, bovine R1A, mouse PKAc. activation, % at 11.4 µM. cAMP-dependent protein kinase type I-alpha regulatory subunit (Bos taurus) + …. 0.083% of 340,000 active. PKA-R1A dissociation; scaled: DMSO 0%, 113 µM cGMP 100%;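 active = percent activation above the mean of all tested compounds plus 3 SD, cut at about 19% in these data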;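 also: higher means more PKAc released from R1A so a rise in polarization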
# R2B FP artifact = fluorescence polarization artefacts, biochemical, artefact control for PKA-R2B activator project; shares compounds with PKA-R2B activ; FP artifact counterscreen; activation, % at 11.4 µM; 6% of 270 active; AID 504796, 2011; in the data active = activation above about 20%;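 also: Cy5 labelled IP20 peptide probe with compound but no PKA protein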
# PKA-R2B confirm = activators of PKA-R2B holoenzyme, confirmation, biochemical, fluorescence polarization, human. shares compounds with PKA-R2B activ. PKA-R2B complex, activation. activation, % at 11.4 µM. 9% of 270 active. AID 504797, 2011; in the data active = activation above about 19%
# The depositor's hits bear a star; / = no result given. An excerpt weighted towards active compounds, which were near 2% of everything screened.
SMILES,NTR1 ag,CAL PDZ FP-1,dFosB activator,PKA-R2B activ,CAL PDZ FP-2,PKA-R1A act,R2B FP artifact,PKA-R2B confirm
C[C@@H]1CCCCO[C@@H](CN(C)C(=O)c2ccncc2)[C@@H](C)CN([C@H](C)CO)C(=O)c2cc(NC(=O)Cc3ccccc3)ccc2O1,/,/,/,3.5,/,2.0,/,/
CCC(=O)N(Cc1cc2cc(OC)ccc2[nH]c1=O)c1ccc(C)cc1C,2.9,-1.3,-3.2,20.8*,4.9,-5.5,-2.6,-2.1
COc1ccc(S(=O)(=O)N2CCC(C(=O)Nc3c(F)cccc3F)CC2)cc1,0.4,-1.2,0.3,21.4*,/,-5.2,2.7,1.4
CC(C)(C)C(=O)Nc1nc(C2CCCN2S(=O)(=O)c2ccc(Cl)cc2)cs1 (centres undefined),1.0,-0.5,-5.2,19.3*,-0.8,1.8,-1.4,0.5
C=CCN(CCNP(=O)(OCC)OCC)CP(=O)(OCC)OCC,1.5,-0.8,-6.6,20.4*,-6.8,15.9,3.6,-0.3
CCOc1ccc(N(C)S(=O)(=O)c2c[nH]c(C(=O)OC)c2)cc1,1.6,-2.3,-12.8,19.7*,-1.1,3.4,3.1,4.2
CCOc1ccc(-n2ccnc(SCC(=O)Nc3cccc(OC)c3)c2=O)cc1,1.8,-1.1,1.1,1.4,/,-12.1,/,/
CC(=O)N1CCN(c2ccc(NC(=O)C(C)Oc3ccc(Cl)cc3Cl)cc2)CC1 (centres undefined),0.7,-1.8,-18.6,19.4*,1.1,-6.2,1.9,2.9
Cn1nc(CC(=O)N2CCN(c3ccccc3)CC2)c2ccccc2c1=O,6.7,-2.6,-8.0,6.4,-1.4,1.1,/,/
CCOC(=O)/C(=N\Nc1ccc(Br)cc1)N1CCN(c2ccccc2OC)CC1,/,-2.1,-1.7,21.0*,-3.7,-2.4,1.1,2.9
O=C(O)c1cccc(Cn2c(Cl)c(/C=N/NC(=O)c3ccccc3)sc2=O)c1,0.7,-1.7,1.2,-4.6,-1.9,-2.5,/,/
Cc1ccc(S(=O)(=O)NNC(=O)C2CC=CCC2C(=O)O)cc1 (centres undefined),-1.0,-0.7,1.0,21.0*,1.6,3.6,2.8,0.7
O=C(c1cc(F)c(F)cc1Cl)N1CCN(c2ncccn2)CC1,-0.5,0.2,1.2,19.3*,0.8,-8.5,-0.1,-2.1
COCc1ccc(CN2CCC(n3nccc3NC(=O)c3ccc4c(c3)OCO4)CC2)o1,/,/,/,-9.3,/,4.2,/,/
CCC[C@@H]1Cc2ccccc2N1C(C)=O,1.5,-0.7,-1.9,19.6*,-0.4,-5.4,-1.9,-2.7
COc1ccc(C(CNCC(O)COc2c(C)ccc(C)c2C)N(C)C)cc1 (centres undefined),-0.8,-0.1,-1.9,-5.7,5.0,-5.4,/,/
O=C(CSc1nc(-c2ccccc2)c(-c2ccccc2)[nH]1)NCC1CCCO1 (centres undefined),1.0,-0.3,0.7,7.1,-1.2,-4.0,/,/
COc1ccc(Cc2nnc(NC(=O)c3ccc(F)cc3)s2)cc1OC,-0.8,0.7,3.8,0.3,/,-7.8,/,/
CCC(C(=O)N/N=C(\C)c1cccnc1)c1ccccc1 (centres undefined),-1.0,-0.8,1.3,5.1,-4.8,11.0,/,/
Clc1cccc(N/N=C/c2ccc(N3CCOCC3)s2)c1,5.2,-2.5,2.9,21.3*,-0.7,7.5,6.2,-1.5
O=C(COc1ccc(Cl)cc1Cl)N(C1CCCCC1)C1CCS(=O)(=O)C1 (centres undefined),-0.5,-0.3,-8.2,-0.7,-3.8,-2.2,/,/
CCn1c(SCC(=O)NCCc2ccc(Cl)cc2)nnc1-c1cccs1,1.0,-2.5,-11.6,18.9*,0.0,-5.0,-0.3,0.7
CCc1cc2cccc(C)c2nc1SCC(=O)NNC(=O)c1ccco1,-0.7,-3.0,-8.2,-0.1,-1.3,-2.4,/,/
Cc1cc(C)c2c(n1)nn1c(NCCN3CCOCC3)cc(C)nc21,1.6,-1.7,-1.5,18.4*,/,10.8,1.7,0.1
COc1ccc(-c2cn[nH]c2-c2ccc(OCc3ccccc3)cc2O)cc1,29.7,-1.3,-5.7,-5.1,1.7,-9.8,/,/
SMILES,NTR1 ag,CAL PDZ FP-1,dFosB activator,PKA-R2B activ,CAL PDZ FP-2,PKA-R1A act,R2B FP artifact,PKA-R2B confirm
Cc1cccc2cc(CN(CCCO)C(=O)Nc3ccccc3Cl)c(=O)[nH]c12,-0.5,-1.1,-10.1,23.2*,-0.9,-1.4,-1.2,3.0
CCOC(=O)N1CCN(Cc2nc3c(c(=O)n(C)c(=O)n3C)n2Cc2ccc(F)cc2)CC1,4.2,0.2,-9.3,19.1*,-6.7,-6.0,3.7,3.7
O=C(c1ccc(F)cc1)N1CCN(S(=O)(=O)c2ccc3c(c2)OCCO3)CC1,/,/,/,-12.5,/,-6.0,/,/
O=C(CCS(=O)(=O)c1ccc(F)cc1)Nc1nnc(-c2ccc(F)cc2)o1,0.9,-1.9,-2.8,19.0*,1.1,-6.6,-2.0,0.7
CC1CCN(C(=O)CSc2nc3c(c(=O)n2C)SCC3)CC1,0.8,-1.1,-4.7,24.2*,-2.6,10.3,5.2,0.4
COc1cc(CN2CCC(n3nccc3NC(=O)CCCc3ccccc3)CC2)ccc1F,1.2,-1.8,-5.3,-4.4,0.4,0.4,/,/
CCOC(=O)C1=C(Nc2ccc(OC)cc2)C(N)=NC1=N,/,/,/,-15.9,/,2.0,/,/
CCOC(=O)c1cnc2c(C(F)(F)F)cccc2c1NCCCN1CCOCC1,1.7,-0.5,-14.7,6.7,-3.2,-4.7,/,/
O=C(Nc1nonc1-c1ccc(F)cc1)c1ccco1,0.9,-2.5,0.2,-8.3,-0.5,0.6,/,/
O=C1CN(C(=O)COC(=O)c2ccccc2Br)c2ccccc2N1,-1.6,-1.3,-1.0,7.7,-3.1,0.5,/,/
N#CC(=C(O)COC(=O)CCC1CCCCC1)c1nc2ccccc2[nH]1,/,0.4,-13.5,5.4,-3.7,-1.7,/,/
OC(CCCN1CCC(O)(c2ccc(Cl)cc2)CC1)c1ccc(F)cc1 (centres undefined),-1.0,-1.6,1.1,18.6*,-1.2,2.4,5.5,2.4
Cc1ccsc1CNC12CC3CC(CC(C3)C1)C2,-1.2,0.9,5.1,21.1*,4.6,-12.7,1.7,3.9
